Experimental data published in ChEMBL document CHEMBL1158567, “Azetidinone-isothiazolidinones: stereoselective synthesis and antibacterial evaluation of new monocyclic beta-lactams” (2010).
In brackets after ≈: the same amount, converted by molar mass.

How the values were obtained:
Assay type in all cases: functional
[1] = system: Moraxella catarrhalis; experiment: Antibacterial activity against Moraxella catarrhalis ATCC 23246 after overnight incubation by broth microdilution method
Method in brief: (§1)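 MIC from a broth microdilution screen against ATCC reference strains, run in cation-adjusted Mueller–Hinton broth. Inocula were made from overnight agar cultures: colonies were suspended in sterile saline to a turbidity equal to a 0.5 McFarland standard. The screen's upper cut-off was […]. Testing conditions were pH 7.4.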

[2] = system: Staphylococcus aureus; experiment: Antibacterial activity against Staphylococcus aureus ATCC 29213 after overnight incubation by broth microdilution method
Method in brief: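 MIC from a broth microdilution screen in cation-adjusted Mueller–Hinton broth against the ATCC reference strain. The inoculum was colonies from overnight agar culture suspended in sterile saline to a 0.5 McFarland turbidity. The top concentration tested was […]. Testing conditions were pH 7.4.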

[3] = system: Escherichia coli; experiment: Antibacterial activity against Escherichia coli ATCC 25922 after overnight incubation by broth microdilution method; method in brief: as §1
[4] = system: Enterococcus faecalis; experiment: Antibacterial activity against Enterococcus faecalis ATCC 29212 after overnight incubation by broth microdilution method; method in brief: as §1
[5] = system: Haemophilus influenzae; experiment: Antibacterial activity against Haemophilus influenzae ATCC 49247 after overnight incubation by broth microdilution method
Method in brief: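 Broth microdilution MIC run in Haemophilus Test Medium (HTM). The inoculum was overnight agar colonies suspended in sterile saline to 0.5 McFarland turbidity. The upper cut-off was […]. Testing conditions were pH 7.4.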

[6] = system: Streptococcus pneumoniae; experiment: Antibacterial activity against Streptococcus pneumoniae ATCC 6305 after overnight incubation by broth microdilution method
Method in brief: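 Broth microdilution MIC in cation-adjusted Mueller–Hinton broth supplemented with 5% horse serum. The inoculum was overnight agar colonies suspended in sterile saline to 0.5 McFarland turbidity. The screen cut-off was […]. Testing conditions were pH 7.4.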

Row | Compound | MIC [1] [µg/mL] | MIC [2] [µg/mL] | MIC [3] [µg/mL] | MIC [4] [µg/mL] | MIC [5] [µg/mL] | MIC [6] [µg/mL]
1 | CC1(C)S[C@@H]2[C@H](N3C(=O)c4ccccc4C3=O)C(=O)N2[C@H]1C(=O)N[C@H](C(=O)OCc1ccccc1)c1ccccc1 | > 128 | – | – | – | – | –
2 | CC(C)NC(=O)[C@@H]1N2C(=O)[C@@H](N3C(=O)c4ccccc4C3=O)[C@H]2SC1(C)C | > 128 | – | – | – | – | –
3 | CC1(C)SN([C@H](C(=O)OCc2ccccc2)c2ccccc2)C(=O)[C@@H]1N1C(=O)[C@@H](N2C(=O)c3ccccc3C2=O)[C@@H]1Cl | 64 (≈ 106 µM) | 32 (≈ 53 µM) | > 128 | 16 (≈ 26.5 µM) | > 128 | 8 (≈ 13.2 µM)
4 | CC1(C)SN(CC(=O)OCc2ccccc2)C(=O)[C@@H]1N1C(=O)[C@@H](N2C(=O)c3ccccc3C2=O)[C@@H]1Cl | 32 (≈ 60.6 µM) | 64 (≈ 121 µM) | > 128 | 32 (≈ 60.6 µM) | > 128 | 64 (≈ 121 µM)
5 | CC(C)N1SC(C)(C)[C@@H](N2C(=O)[C@@H](N3C(=O)c4ccccc4C3=O)[C@@H]2Cl)C1=O | 64 (≈ 152 µM) | – | – | – | – | –
6 | CC1(C)S[C@@H]2[C@H](N3C(=O)c4ccccc4C3=O)C(=O)N2[C@H]1C(=O)NCC(=O)OCc1ccccc1 | 64 (≈ 130 µM) | – | – | – | – | –
7 | CC1(C)SN(Cc2ccccc2)C(=O)[C@@H]1N1C(=O)[C@@H](N2C(=O)c3ccccc3C2=O)[C@@H]1Cl | 16 (≈ 34 µM) | 128 (≈ 272 µM) | > 128 | 64 (≈ 136 µM) | > 128 | 64 (≈ 136 µM)
8 | CC1(C)S[C@@H]2[C@H](N3C(=O)c4ccccc4C3=O)C(=O)N2[C@H]1C(=O)NCc1ccccc1 | 64 (≈ 147 µM) | – | – | – | – | –
9 | C[C@H](NC(=O)[C@@H]1N2C(=O)[C@@H](N3C(=O)c4ccccc4C3=O)[C@H]2SC1(C)C)C(=O)OCc1ccccc1 | > 128 | – | – | – | – | –
10 | CC1(C)S[C@@H]2[C@H](NC(=O)[C@H](N)c3ccc(O)cc3)C(=O)N2[C@H]1C(=O)O [AMOXICILLIN] | 0.5 (≈ 1.37 µM) | 1 (≈ 2.74 µM) | 0.5 (≈ 1.37 µM) | 4 (≈ 10.9 µM) | 0.015 (≈ 0.041 µM) | 4 (≈ 10.9 µM)

More lines, now with the values ahead:

Row | MIC [1] [µg/mL] | MIC [2] [µg/mL] | MIC [3] [µg/mL] | MIC [4] [µg/mL] | MIC [5] [µg/mL] | MIC [6] [µg/mL] | Compound
11 | – | – | – | > 128 | – | – | C[C@@H](C(=O)O)N1SC(C)(C)[C@@H](N2C(=O)[C@@H](N3C(=O)c4ccccc4C3=O)[C@@H]2Cl)C1=O
12 | > 128 | – | – | – | – | – | CC1(C)SN([C@H](C(=O)O)c2ccccc2)C(=O)[C@@H]1N1C(=O)[C@@H](N2C(=O)c3ccccc3C2=O)[C@@H]1Cl
13 | 32 (≈ 59 µM) | 64 (≈ 118 µM) | > 128 | 64 (≈ 118 µM) | > 128 | 64 (≈ 118 µM) | C[C@@H](C(=O)OCc1ccccc1)N1SC(C)(C)[C@@H](N2C(=O)[C@@H](N3C(=O)c4ccccc4C3=O)[C@@H]2Cl)C1=O
14 | – | – | – | > 128 | – | – | CC1(C)SN(CC(=O)O)C(=O)[C@@H]1N1C(=O)[C@@H](N2C(=O)c3ccccc3C2=O)[C@@H]1Cl
